Source: ChEMBL document CHEMBL3272319, “Alkyl streptozotocin analogues with improved biological activities” (J Med Chem, 1976)

Assays:
Proteus vulgaris = assay: Antibacterial activity against Proteus vulgaris AHU 1469 assessed as growth inhibition after 18 hrs by broth dilution method; type: functional; details: AHU 1469, 18 h
How it was run: (§1)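 Twofold serial dilutions in heart infusion broth. Inoculum was a 24-h heart infusion broth culture diluted 100-fold in physiological saline. Tubes incubated 30 °C for 18 h; the table footnote gives 32 °C for 24 h. MIC in µg/ml is the lowest level giving complete growth inhibition.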

Pseudomonas fluorescens = assay: Antibacterial activity against Pseudomonas fluorescens NIHJ B-254 assessed as growth inhibition after 18 hrs by broth dilution method; type: functional; details: NIHJ B-254, 18 h; how it was run: as §1
Klebsiella pneumoniae = assay: Antibacterial activity against Klebsiella pneumoniae ATCC 10031 assessed as growth inhibition after 18 hrs by broth dilution method; type: functional; details: ATCC 10031, 18 h; how it was run: as §1
Mus musculus [1] = assay: Toxicity in BDF1 mouse allografted with mouse L1210 cells assessed as mortality at 50 mg/kg, ip qd for 5 days; type: organism-based; set-up: dose 50 mg/kg, route intraperitoneal; details: in vivo, 120 h
How it was run: (§2)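 L1210 (1 × 10^5 cells) implanted into BDF1 mice, six per group; compound in saline ip once daily days 1-5; effect read as % increase in life span, ILS = [(treated life span/control life span) − 1] × 100.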

Shigella sonnei = assay: Antibacterial activity against Shigella sonnei assessed as growth inhibition after 18 hrs by broth dilution method; type: functional; how it was run: as §1
Escherichia coli = assay: Antibacterial activity against Escherichia coli NIHJ JC-2 assessed as growth inhibition after 18 hrs by broth dilution method; type: functional; details: NIHJ JC-2, 18 h; how it was run: as §1
Enterococcus faecalis = assay: Antibacterial activity against Streptococcus faecalis ATCC 10541 assessed as growth inhibition after 18 hrs by broth dilution method; type: functional; details: ATCC 10541, 18 h; how it was run: as §1
Mus musculus [2] = assay: Ratio of compound LD10 to streptozotocin LD10 for JCL-ICR mouse; type: ADME, organism-based; details: in vivo
[3] = (§3) Acute toxicity in ip dosed JCL-ICR mouse assessed as animal death; type: organism-based; details: JCL-ICR, in vivo
How it was run: (§4)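 Groups of ten female JCL-ICR mice given single ip dose in physiological saline; deaths followed over 7 days; LD50 (and LD10) derived by Litchfield–Wilcoxon method.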

Mus musculus [4] = assay: as §3; type: organism-based; details: in vivo; how it was run: as §4
Staphylococcus aureus = assay: Antibacterial activity against Staphylococcus aureus FDA 209P JC-1 assessed as growth inhibition after 18 hrs by broth dilution method; type: functional; details: FDA 209P JC-1, 18 h; how it was run: as §1
[5] = Antitumor activity against mouse S180A allografted in ICR mouse assessed as tumor growth at 100 mg/kg, ip qd for 5 days measured on day 7 relative to control; type: functional; details: route intraperitoneal
How it was run: (§5)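 Ascites Sarcoma 180 (1 × 10^7 cells) implanted into ICR mice, six animals per group. Five daily ip injections in saline (days 1–5). Sacrificed day 7. T/C % computed from total packed cell volume (ascites volume × PCV) vs controls. Grades: 100-66 = -, 65-41 = +, 40-11 = ++, 10-0 = +++.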

Mus musculus [6] = assay: Toxicity in ICR mouse allografted with mouse S180A assessed as mortality at 100 mg/kg, ip qd for 5 days; type: organism-based; set-up: dose 100 mg/kg, route intraperitoneal; details: in vivo, 120 h
How it was run: (§6)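 Ascites Sarcoma 180 (1 × 10^7 cells) implanted into ICR mice, six per group; compound in saline ip once daily days 1-5; sacrifice on day 7; total packed cell volume (ascites volume × PCV) compared with controls as T/C %; mortality recorded.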

L1210 = assay: Antitumor activity against mouse L1210 cells allografted in BDF1 mouse assessed as increase in host lifespan at 50 mg/kg, ip qd for 5 days relative to control; type: functional; details: 120 h, route intraperitoneal; how it was run: as §2
Bacillus subtilis = assay: Antibacterial activity against Bacillus subtilis ATCC 6633 assessed as growth inhibition after 18 hrs by broth dilution method; type: functional; details: ATCC 6633, 18 h; how it was run: as §1
Rattus norvegicus = assay: Diabetogenic activity in iv dosed Wistar rat assessed as increase in blood sugar level administered as single dose by glucose oxidase method; type: ADME, organism-based; details: in vivo
How it was run: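 Male Wistar rats, about 200 g, five per group, fasted 16 h. Single iv dose into the femoral vein in physiological saline, equimolar across compounds. Caudal-vein blood sampled at set times over 24 h. Sugar measured by glucose oxidase.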

Micrococcus luteus = assay: Antibacterial activity against Sarcina lutea ATCC 9341 assessed as growth inhibition after 18 hrs by broth dilution method; type: functional; details: ATCC 9341, 18 h; how it was run: as §1
[7] = Ratio of compound LD50 to streptozotocin LD50 for JCL-ICR mouse; type: ADME, organism-based; details: in vivo
Salmonella typhi = assay: Antibacterial activity against Salmonella typhi IFM 3020 assessed as growth inhibition after 18 hrs by broth dilution method; type: functional, Salmonella enterica subsp. enterica serovar Typhi; details: Salmonella enterica, IFM 3020, 18 h
How it was run: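 Twofold serial dilutions in heart infusion broth; inoculum from 24 h heart infusion broth culture diluted 100-fold in physiological saline; tubes incubated 30 °C for 18 h; MIC (µg/ml) = lowest level giving complete growth inhibition.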

[8] = Antitumor activity against mouse S180A allografted in ICR mouse assessed as tumor growth at 125 mg/kg, ip qd for 5 days measured on day 7 relative to control; type: functional; details: route intraperitoneal; how it was run: as §5
Mus musculus [9] = assay: Toxicity in ICR mouse allografted with mouse S180A assessed as mortality at 125 mg/kg, ip qd for 5 days; type: organism-based; set-up: dose 125 mg/kg, route intraperitoneal; details: in vivo, 120 h; how it was run: as §6

## CCN(N=O)C(=O)N[C@H]1[C@H](OC)O[C@H](CO)[C@@H](O)[C@@H]1O
Proteus vulgaris
  MIC: > 1000 µg/mL
Pseudomonas fluorescens
  MIC: > 1000 µg/mL
Klebsiella pneumoniae
  MIC: > 1000 µg/mL
Mus musculus [1]
  Activity: Non-toxic
Shigella sonnei
  MIC: > 1000 µg/mL
Escherichia coli
  MIC: > 1000 µg/mL
Enterococcus faecalis
  MIC: > 1000 µg/mL
Mus musculus [2]
  Ratio: 2
[3]
  LD50: 1700 mg/kg
Mus musculus [4]
  LD10: 1380 mg/kg
Staphylococcus aureus
  MIC: > 1000 µg/mL
[5]
  T/C: 65%
Mus musculus [6]
  Activity: Non-toxic
L1210
  ILS at 50 mg/kg: 14%
Bacillus subtilis
  MIC: > 1000 µg/mL
Rattus norvegicus
  Activity: Non-toxic
Micrococcus luteus
  MIC: > 1000 µg/mL
[7]
  selectivity ratio: 2
Salmonella typhi
  MIC: > 1000 µg/mL

## CCCCN(N=O)C(=O)N[C@H]1[C@@H](OC)O[C@H](CO)[C@@H](O)[C@@H]1O
[8]
  T/C: 75%
Rattus norvegicus
  Activity: Non-toxic
Mus musculus [9]
  Activity: Non-toxic
